Source: ChEMBL document CHEMBL4330056, “Synthesis and Cytotoxic and Antiviral Profiling of Pyrrolo- and Furo-Fused 7-Deazapurine Ribonucleosides” (J Med Chem, 2018)
Active and inactive are the calls of the source. No cut-off for these calls is given here.

What was measured:
K562 = assay: Antiproliferative activity against human K562 cells after 3 days by MTS assay; format: functional, cell-based; details: K562, 72 h
CCRF-CEM [1] = assay: Induction of cell cycle arrest in human CCRF-CEM cells assessed as accumulation at G2/M phase at 5 times IC50 concentration after 24 hrs by propidium iodide-staining based flow cytometry (reference value: 19.22%); format: functional
CCRF-CEM [2] = assay: Inhibition of RNA synthesis in human CCRF-CEM cells assessed as RNA synthesis level at IC50 concentration after 24 hrs by BrU incorporation assay (reference value: 49.89%); format: functional; parameters: scale not given: the % may be the effect or the level left
[3] = Metabolic stability in human liver microsomes assessed as compound remaining at 5 umol/L after 15 mins relative to control; format: ADME, Microsome; details: read-out: Stability
Summary of the method: (§1)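 Human microsomal fraction; percent compound remaining over time.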

CCRF-CEM [4] = assay: Induction of cell cycle arrest in human CCRF-CEM cells assessed as accumulation at subG1 phase at 5 times IC50 concentration after 24 hrs by propidium iodide-staining based flow cytometry (reference value: 3.45%); format: functional
[5] = Stability in human plasma assessed as compound remaining at 3.3 umol/L after 120 mins by RF-MS analysis relative to control; format: ADME, cell-free; details: read-out: Stability
Human orthopneumovirus = assay: Antiviral activity against Human respiratory syncytial virus A2 infected in Hep2 cells assessed as reduction in virus-induced cytopathic effect incubated for 4 days by CellTiter-Glo viability reagent based assay; format: functional, organism-based
CCRF-CEM [6] = assay: Antiproliferative activity against human CCRF-CEM cells after 3 days by MTS assay; format: functional, cell-based; details: 72 h
[7] = Chemical stability of the compound assessed as compound remaining after 120 mins relative to control; format: physicochemical; details: read-out: Stability
HCT-116 [8] = assay: Antiproliferative activity against human HCT116 cells after 3 days by MTS assay; format: functional, cell-based; details: HCT-116, 72 h
Hepatitis C virus = assay: Antiviral activity against Hepatitis C virus genotype 1b infected in human Huh-luc replicon cells after 3 days by luciferase assay; format: functional, organism-based, Hepacivirus hominis; details: subtype 1b, 72 h
CCRF-CEM [9] = assay: Inhibition of DNA synthesis in human CCRF-CEM cells assessed as DNA synthesis level at IC50 concentration after 24 hrs by BrdU incorporation assay (reference value: 43.39%); format: functional; parameters: scale not given: the % may be the effect or the level left
CCRF-CEM [10] = assay: Inhibition of mitosis in human CCRF-CEM cells assessed Ser10 H3 phosphorylation positive cells at 5 times IC50 concentration after 24 hrs by flow cytometry relative to total cell population (reference value: 1.36%); format: functional; parameters: scale not given: the % may be the effect or the level left
[11] = Chemical stability of the compound assessed as compound remaining after 15 mins relative to control; format: physicochemical; details: read-out: Stability
HepG2 = assay: Antiproliferative activity against human HepG2 cells after 72 hrs by XTT assay; format: functional, cell-based; details: HepG2, 72 h
CCRF-CEM [12] = assay: Induction of cell cycle arrest in human CCRF-CEM cells assessed as accumulation at S phase at 5 times IC50 concentration after 24 hrs by propidium iodide-staining based flow cytometry (reference value: 41.08%); format: functional
BJ = assay: Antiproliferative activity against human BJ cells after 3 days by MTS assay; details: 72 h
CCRF-CEM [13] = assay: Induction of cell cycle arrest in human CCRF-CEM cells assessed as accumulation at G0/G1 phase at IC50 concentration after 24 hrs by propidium iodide-staining based flow cytometry (reference value: 39.70%); format: functional
HL-60 = assay: Antiproliferative activity against human HL60 cells after 72 hrs by XTT assay; format: functional, cell-based; details: HL-60, 72 h
CCRF-CEM [14] = assay: Inhibition of RNA synthesis in human CCRF-CEM cells assessed as RNA synthesis level at 5 times IC50 concentration after 24 hrs by BrU incorporation assay (reference value: 49.89%); format: functional; parameters: scale not given: the % may be the effect or the level left
[15] = Stability in human plasma assessed as compound remaining at 3.3 umol/L after 30 mins by RF-MS analysis relative to control; format: ADME, cell-free; details: read-out: Stability
[16] = Antiproliferative activity against human CEM-DNR-bulk cells after 3 days by MTS assay; details: 72 h
U2OS = assay: Antiproliferative activity against human U2OS cells after 3 days by MTS assay; format: functional, cell-based; details: 72 h
[17] = Stability in human plasma assessed as compound remaining at 3.3 umol/L after 60 mins by RF-MS analysis relative to control; format: ADME, cell-free; details: read-out: Stability
[18] = Cytotoxicity against human Hep2 cells assessed as reduction in cell viability after 3 days by CellTiter-Glo assay; format: cell-based; details: HEp-2 cells
HCT-116 [19] = assay: Antiproliferative activity against p53 gene knocked out human HCT116 cells after 3 days by MTS assay; format: functional, cell-based; details: HCT-116, 72 h
Influenza A virus = assay: Antiviral activity against Influenza A virus (A/Mexico/4108/2009(H1N1)) infected in MDCK cells assessed as inhibited virus-induced cytopathic effect incubated for 2 days by XTT assay; format: functional, organism-based
dengue virus type 2 = assay: Antiviral activity against Dengue virus 2 Thailand/16681/84 infected in African green monkey Vero cells assessed as inhibition of virus replication incubated for 3 days by fluorescence microscopy; format: functional, organism-based
[20] = Metabolic stability in human liver microsomes assessed as compound remaining at 5 umol/L after 30 mins relative to control; format: ADME, Microsome; details: read-out: Stability; summary of the method: as §1
CCRF-CEM [21] = assay: Induction of cell cycle arrest in human CCRF-CEM cells assessed as accumulation at S phase at IC50 concentration after 24 hrs by propidium iodide-staining based flow cytometry (reference value: 41.08%); format: functional
[22] = Stability in human plasma assessed as compound remaining at 3.3 umol/L after 15 mins by RF-MS analysis relative to control; format: ADME, cell-free; details: read-out: Stability
CCRF-CEM [23] = assay: Induction of cell cycle arrest in human CCRF-CEM cells assessed as accumulation at subG1 phase at IC50 concentration after 24 hrs by propidium iodide-staining based flow cytometry (reference value: 3.45%); format: functional
[24] = Antiproliferative activity against human K562-TAX cells after 3 days by MTS assay; format: functional, cell-based; details: 72 h
Adenosine kinase = Adenosine kinase (Homo sapiens, UniProt P55263); assay: Inhibition of recombinant human ADK using [3H]-adenosine as substrate after 20 mins by TLC scanner-based analysis relative to control
Summary of the method: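 ADK inhibition: 50 μM adenosine substrate with 10 μM test compound and 97 ng enzyme, 20 min at 37 °C.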

Coxsackievirus B3 = assay: Antiviral activity against Human coxsackie B3 Nancy infected in human HeLa cells assessed as inhibited virus-induced cytopathic effect incubated for 2 days by XTT assay; format: functional, organism-based
[25] = Metabolic stability in human liver microsomes assessed as compound remaining at 5 umol/L after 60 mins relative to control; format: ADME, Microsome; details: read-out: Stability; summary of the method: as §1
CCRF-CEM [26] = assay: Inhibition of mitosis in human CCRF-CEM cells assessed Ser10 H3 phosphorylation positive cells at IC50 concentration after 24 hrs by flow cytometry relative to total cell population (reference value: 1.36%); format: functional; parameters: scale not given: the % may be the effect or the level left
[27] = Protein binding in human plasma; format: ADME, cell-free; details: read-out: PPB (converted)
CCRF-CEM [28] = assay: Induction of cell cycle arrest in human CCRF-CEM cells assessed as accumulation at G2/M phase at IC50 concentration after 24 hrs by propidium iodide-staining based flow cytometry (reference value: 19.22%); format: functional
MRC5 = assay: Antiproliferative activity against human MRC5 cells after 3 days by MTS assay; details: MRC5, 72 h
[29] = Chemical stability of the compound assessed as compound remaining after 30 mins relative to control; format: physicochemical; details: read-out: Stability
[30] = Effective permeability of the compound at 20 umol/L by PAMPA; format: ADME; details: 20 µM

Adenosine kinase, sequence (P55263 whole entry): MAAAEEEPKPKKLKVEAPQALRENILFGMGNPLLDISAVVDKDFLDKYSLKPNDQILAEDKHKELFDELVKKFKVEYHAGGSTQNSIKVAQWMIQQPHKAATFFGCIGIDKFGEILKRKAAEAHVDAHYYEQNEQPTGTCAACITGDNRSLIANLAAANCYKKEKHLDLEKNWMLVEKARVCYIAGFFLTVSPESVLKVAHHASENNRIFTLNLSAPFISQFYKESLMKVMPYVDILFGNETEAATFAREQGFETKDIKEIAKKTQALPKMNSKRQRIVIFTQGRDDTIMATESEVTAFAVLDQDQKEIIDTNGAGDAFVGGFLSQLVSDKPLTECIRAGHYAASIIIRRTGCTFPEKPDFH

## Cc1ncnc2c1c1occc1n2[C@@H]1O[C@H](CO)[C@@H](O)[C@H]1O
K562
  IC50: 410 nM
CCRF-CEM [1]
  Activity: 13.52%
CCRF-CEM [2]
  Activity: 21.63%
[3]
  remaining at 0.25 h, 5 µM: 100%
CCRF-CEM [4]
  Activity: 20.53%
[5]
  remaining at 2 h, 3.3 µM: 96%
Human orthopneumovirus
  Activity: inactive
CCRF-CEM [6]
  IC50: 240 nM
[7]
  remaining at 2 h: 96%
HCT-116 [8]
  IC50: 450 nM
Hepatitis C virus
  EC50: 280 nM
CCRF-CEM [9]
  Activity: 38.11%
CCRF-CEM [10]
  Activity: 0.99%
[11]
  remaining at 0.25 h: 99%
HepG2
  IC50: 2120 nM
CCRF-CEM [12]
  Activity: 59.66%
BJ
  IC50: 7730 nM
CCRF-CEM [13]
  Activity: 44.57%
HL-60
  IC50: 1200 nM
CCRF-CEM [14]
  Activity: 0.61%
[15]
  remaining at 0.5 h, 3.3 µM: 99%
[16]
  IC50: > 50000 nM
U2OS
  IC50: 570 nM
[17]
  remaining at 1 h, 3.3 µM: 98%
[18]
  CC50 at 72 h: > 44400 nM
HCT-116 [19]
  IC50: 450 nM
Influenza A virus
  Activity: inactive
Dengue virus type 2
  Activity: inactive
[20]
  remaining at 0.5 h, 5 µM: 99%
CCRF-CEM [21]
  Activity: 39.31%
[22]
  remaining at 0.25 h, 3.3 µM: 99%
CCRF-CEM [23]
  Activity: 7.62%
[24]
  IC50: 6930 nM
Adenosine kinase
  IC50: > 10000 nM
Coxsackievirus B3
  Activity: inactive
[25]
  remaining at 1 h, 5 µM: 98%
CCRF-CEM [26]
  Activity: 1.09%
[27]
  fraction unbound: 0.41
CCRF-CEM [28]
  Activity: 16.12%
MRC5
  IC50: > 50000 nM
[29]
  remaining at 0.5 h: 99%
[30]
  log(permeability): -6.88
